Sampled rows, rich in hits. Any-hit rate of the full collection: about 3%.
PfGluPho inh: PfG6PD (Plasmodium falciparum) enzyme inhibition; PfGluPho enzyme, NADPH resazurin-diaphorase fluorescence; inhibition, % at 20 µM; 0.78% of 350,000 active;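 active means inhibition reaching at least a set limit at 20 µM in the primary screen, cut at about 59% in these data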;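 further: 0% = DMSO wells with substrate and 100% = DMSO wells lacking glucose-6-phosphate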
MC4R antagonist: human MC4R antagonism in cAMP assay; inhibition, % at 6.5 µM; MC4R-expressing cells, MTII-stimulated cAMP, LANCE TR-FRET; 0.48% of 360,000 active;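 active means inhibition above its plate's cutoff, the mean of tested wells on that plate plus 3 SD, cut at about 29% in these data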;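 further: 0% = Melanotan II alone and 100% = Melanotan II plus saturating MCL0020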
Target sequence (P32245 whole entry, looked up): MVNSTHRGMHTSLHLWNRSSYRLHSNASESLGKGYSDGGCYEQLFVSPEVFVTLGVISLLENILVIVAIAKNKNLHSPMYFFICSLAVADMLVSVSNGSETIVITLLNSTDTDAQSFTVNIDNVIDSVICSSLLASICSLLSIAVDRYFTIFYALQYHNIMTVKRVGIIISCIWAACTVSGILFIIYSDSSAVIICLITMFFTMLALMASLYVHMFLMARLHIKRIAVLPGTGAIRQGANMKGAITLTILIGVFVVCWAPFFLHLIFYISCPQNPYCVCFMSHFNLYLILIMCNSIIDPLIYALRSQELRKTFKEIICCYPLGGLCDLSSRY
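Material – human MC4R-expressing U2OS cells · Repeats – no replicates · Detection – TR-FRET with Eu-cAMP and labeled anti-cAMP, 671 nm · Times – compound 30 min, challenge 1 h, detection 1 h · Compound – single nominal compound dose of 6.5 µM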
MC4R ag barr: activates human MC4R beta-arrestin recruitment; activation, % at 8.9 µM; AID 540308; 0.98% of 360,000 active; U2OS MC4R beta-arrestin complementation, luminescence; percent of melanotan II response, DMSO zero; P32245;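 active means activation above a per-plate cutoff, the mean activation of sample wells on that plate plus 3 SD, cut at about 8% in these data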
Beta2AR agonist: agonists of human beta-2 adrenergic receptor inducing internalization; AID 504454; Am2.2-beta2AR cells, FAP receptor internalization, flow cytometry; 0.43% of 340,000 active; response, % (no concentration beside the values);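 active means response above a set limit, near 3 SD of response in nonfluorescent compounds, cut at about 42% in these data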
ABHD5 PLIN5 PPI: blocks binding of human ABHD5 to perilipin-5; Split G. princeps luciferase complementation, luminescence, 4 h; inhibition, % at 4 µM; 0.78% of 360,000 active; AID 602281;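 active means inhibition above the mean inhibition across every tested compound plus 3 SD, cut at about 22% in these data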;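 further: 0% = DMSO only wells and the 100% control is not disclosed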
MC4R barr conf: human MC4R beta-arrestin agonism confirmation; shares compounds with MC4R ag barr; U2OS MC4R beta-arrestin recruitment, luminescence; scaled DMSO 0%, Melanotan II 100%; activation, % at 8.9 µM; 31% of 2,400 active;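 active means mean activation across replicates above the hit cutoff set in the earlier primary screen, cut at about 8% in these data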
MOR DOR agonist: OPRM1-OPRD1 heterodimer agonism counter-screen; AID 602194; U2OS PathHunter beta-arrestin, beta-gal luminescence; percent of deltorphin B response, DMSO zero; activation, % at 9.2 µM; shares compounds with MC4R ag barr; 5.8% of 2,400 active;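 active means mean activation across replicates exceeds the hit threshold derived in the earlier primary screen, cut at about 18% in these data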;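 further: 100% = deltorphin B at 0.9 µM final and 0% = DMSO alone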
Starred values were filed as active, the others as inactive; . = no result given; ! = repeats disagree.

SMILES | PfGluPho inh | MC4R antagonist | MC4R ag barr | Beta2AR agonist | ABHD5 PLIN5 PPI | MC4R barr conf | MOR DOR agonist
Cc1ccc(S(=O)(=O)N(C)C)cc1NC(=O)COC(=O)Cc1cccs1 | -4 | 10 | -1 | -3 | -7 | . | .
O=C(CCCc1ccccc1)NCCc1ccccc1 | -7 | -1 | 0 | -5 | 3 | . | .
COc1cccc(CN2CCC(N(CCc3ccccc3)Cc3ccccc3)CC2)c1OC | 12 | -4 | 0 | 9 | 5 | . | .
O=c1[nH]nc(CNc2ccc(C(F)(F)F)cc2)c2ccccc12 | 30 | -13 | 7 | -13 | 13 | . | .
COc1ccc(-n2c(O)c(C=NC3CC3)c(=O)[nH]c2=O)cc1 | -16 | -2 | -1 | 6 | 1 | . | .
NC(=S)N/N=C1\CCOc2ccc(F)cc21 | -6 | 10 | 0 | 8 | 1 | . | .
COc1ccc(NC(=O)c2ccccc2NC(=O)CSc2ccccc2)cc1 | -23 | 1 | 13* | -4 | -2 | -1 | 5
CCN1CCN(c2ccc(NC(=O)COc3ccccc3Cl)cc2)CC1 | 15 | -2 | -1 | -9 | -9 | . | .
CC1(c2nnnn2-c2ccc3c(c2)OCCO3)CCC(=O)N1Cc1ccc(F)cc1 (configuration not stated) | . | . | . | . | -16 | . | .
S=c1[nH]nc(-c2cc(-c3ccccc3)n[nH]2)n1/N=C/c1ccc(Br)s1 | 5 | 6 | 33* | 4 | -8 | 2 | 2
Cn1c(CNc2ccc(F)cc2)nc2ccccc21 | 11 | 8 | -1 | -4 | 4 | . | .
COc1ccc(OC)c(NC(=O)COC(=O)c2cc3c(s2)CCC3)c1 | -20 | 12 | 20* | 7 | 0 | 7 | 7
NS(=O)(=O)c1ccc(NC(=S)N2CCN(c3ccc(Cl)c(Cl)c3)CC2)cc1 | 8 | -3 | 12* | -1 | -4 | -3 | 3
C=C1C(=O)[C@]23C[C@H]1CC[C@H]2[C@]1(C)[C@@H](OC(C)=O)CC[C@@](C)(C(=O)O)[C@H]1C[C@@H]3OC(C)=O | . | . | . | . | 14 | . | .
CCc1c(C2(O)CCCCC2)[nH]c2ccc(C#N)cc12 | 1 | 8 | 11* | 4 | -13 | 3 | 8
CCOc1ccc(S(=O)(=O)N2CN(c3cccc(C(C)=O)c3)c3nc4ccccc4nc32)cc1 | -7 | -5 | -1 | -6 | 4 | . | .
O=C(/C=C/c1cccs1)c1ccc([N+](=O)[O-])cc1 | 3 | 6 | 11* | -1 | 15 | 1 | 7
COc1ccc(F)cc1-c1cc(NC(C)=O)c2ncc(-c3cccc(C(F)(F)F)c3)n2c1 | . | 9 | 19* | . | 0 | 15* | 3
Cc1ccc(C)c(N2N=C(C(=O)OCc3nnc(-c4ccccc4)o3)CCC2=O)c1 | -8 | 17 | 1 | 9 | 4 | . | .
CCOC(=O)c1c(NC(=O)COC(=O)c2nccnc2N)sc2c1CCC2 | -6 | -4 | 16* | 11 | 0 | 5 | 6
COc1ccc(-c2csc(NC(=O)c3ccccc3NS(=O)(=O)c3ccc(F)c(F)c3)n2)cc1 | -1 | 19 | 15* | 24 | -12 | 4 | 3
Cc1cccc(NC(=O)C2(C)CC3c4ccccc4C2c2ccccc23)c1 (configuration not stated) | -1 | -2 | 17* | -1 | -3 | 4 | 8
CCC(=O)Nc1ccc(Cl)c(NC(=S)NC(=O)c2ccco2)c1 | 1 | -2 | -3 | -20 | 0 | . | .
O=C(Nc1sc2c(c1C(=O)O)CCC2)c1cccs1 | 38 | 1 | 0 | -3 | 0 | . | .
Cc1noc(C)c1CN1C(=O)c2ccc([N+](=O)[O-])cc2C1=O | -12 | 4 | -1 | 1 | -2 | . | .
O=C(COC(=O)/C=C/c1ccc(Cl)cc1)Nc1ccc2c(c1)OCCO2 | -22 | -6 | 24* | 6 | 4 | 3 | 4
OC(CNCCc1ccc(C(F)(F)F)cc1)COc1cccc2ccccc12 (configuration not stated) | 31 | 12 | 15* | 27 | 8 | 20* | 10
